Bioassay records deposited in PubChem by Johns Hopkins Ion Channel Center.
Hits are enriched below; roughly 3.1% of the tested compounds scored in any of these assays.
KCNK9 inh: blocks the human KCNK9 two-pore domain potassium channel | Q9NPC2 | HEK293 KCNK9, FluxOR thallium flux fluorescence; hits give low values | B-score at 10 µM | 1.2% of 310,000 active | AID 488922;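 active = ratio B-score over 3 SD below the library mean, with starting fluorescence within 5 SD of its mean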;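 note: negative B-score means less thallium flux so channel inhibition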
KCNK3 block: human KCNK3 channel inhibition, primary screen. O14649. CHO-KCNK3 thallium flux, FluxOR fluorescence; hits give low values. B-score at 10 µM. 0.84% of 340,000 active;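 active = B-score under library mean minus 4 SD, starting fluorescence ratio at most library mean plus 5 SD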;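 note: more negative B-score means stronger inhibition of thallium flux through KCNK3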
hERG rescue: hERG (human) protection from proarrhythmic block; Q12809; CHO-hERG, FluxOR thallium flux, dofetilide IC70 present; activation (rescue from dofetilide block), less the hit threshold, % at 10 µM; 0.51% of 310,000 active;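 active = activation above the mean of controls blocked by dofetilide plus 5 SD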;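 note: thallium influx through hERG after potassium depolarization seen as dye fluorescence rise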
KCNQ1 inh: human KCNQ1 channel inhibition; P51787; B-score at 10 µM; 1.3% of 310,000 active; AID 2642; CHO-K1 KCNQ1, FluxOR thallium flux fluorescence; hits give high values;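 active = compounds whose thallium flux B-score, printed positive for inhibition, exceeds three library SD while starting fluorescence stays within three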;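 note: channel opened by potassium depolarization with thallium stimulus after 20 min compound exposure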
KCNQ1 pot: potentiates or activates the human KCNQ1 potassium channel; CHO-K1 KCNQ1, thallium flux FluxOR fluorescence; hits give high values; B-score at 10 µM; 0.35% of 310,000 active;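 active = fluorescence ratio B-score, a plate-corrected score, at least three library SD, with initial intensity B-score within 5 SD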
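System: CHO-K1 cells stably expressing KCNQ1 / Medium: assay buffer for compound exposure, DMSO matched across wells / Reagent: thallium- and potassium-containing depolarizing buffer / Compound: one concentration, matched DMSO / Incubation: 20 min compound pretreatment at room temperature / Measured by: kinetic FluxOR fluorescence, 10 s baseline plus 110 s post-stimulus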
KCNQ1 inh valid: reconfirmed blocker of the human KCNQ1 potassium channel; shares compounds with KCNQ1 inh; KCNQ1 cell line, FluxOR thallium flux fluorescence; inhibition, % at 10 µM; 93% of 1,600 active; AID 588353;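 active = primary screen active, with duplicate mean exceeding buffer control mean plus 3 SD of buffer wells, cut at about 28% in these data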;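 note: 0% = buffer control ratio and 100% = XE991 inhibitor control ratio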
CHO Tl flux: KCNQ1 inhibitor counter-screen hit in parental CHO cells | shares compounds with KCNQ1 inh | parental CHO-K1, FluxOR thallium flux fluorescence ratio; hits give low values; zero means no signal rise above baseline | fluorescence ratio (Tl flux) at 10 µM | 21% of 1,600 active | AID 588366;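 active = mean of duplicate thallium-flux fluorescence ratios in parental host cells more than 5 SD below the buffer control mean, cut at about 0.38 in these data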;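 note: ratio is peak minus minimum fluorescence divided by baseline fluorescence; actives read low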
KCNQ1 ephys val: blocks human KCNQ1 current in automated patch clamp; AID 624120; shares compounds with KCNQ1 inh; calls only at 10 µM; KCNQ1-CHO cells; 20% of 490 active;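 active = KCNQ1 current drop exceeding 3 SD of negative control wells, seen in both duplicate runs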;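 note: steady state current during a 2 s step from -80 to +40 mV; negative values mean current inhibition and positive values mean potentiation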
KCNQ2 inh: selectivity of KCNQ1 inhibitors: inhibition of rat KCNQ2 channel; shares compounds with KCNQ1 inh; KCNQ2 cells, FluxOR thallium flux fluorescence; inhibition, % at 10 µM; 71% of 1,600 active; AID 651746;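 active = mean percent inhibition of the KCNQ2 thallium signal more than 5 SD above the buffer-only control wells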;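 note: KCNQ2 expressed in CHO cells; 0% = buffer control wells and 100% = XE-991 inhibitor control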
KCNQ1 KCNE1 spec: KCNQ1 inhibitor that also blocks human KCNQ1/KCNE1 channel; shares compounds with KCNQ1 inh; KCNQ1/KCNE1 cells, FluxOR thallium flux fluorescence; inhibition, % at 10 µM; 77% of 1,600 active;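 active = mean percent inhibition of duplicate wells above the buffer-only control mean plus 3 SD of those controls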;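 note: 0% = buffer only wells and 100% = XE-991 inhibitor control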
Target sequence (P51787 whole entry, looked up): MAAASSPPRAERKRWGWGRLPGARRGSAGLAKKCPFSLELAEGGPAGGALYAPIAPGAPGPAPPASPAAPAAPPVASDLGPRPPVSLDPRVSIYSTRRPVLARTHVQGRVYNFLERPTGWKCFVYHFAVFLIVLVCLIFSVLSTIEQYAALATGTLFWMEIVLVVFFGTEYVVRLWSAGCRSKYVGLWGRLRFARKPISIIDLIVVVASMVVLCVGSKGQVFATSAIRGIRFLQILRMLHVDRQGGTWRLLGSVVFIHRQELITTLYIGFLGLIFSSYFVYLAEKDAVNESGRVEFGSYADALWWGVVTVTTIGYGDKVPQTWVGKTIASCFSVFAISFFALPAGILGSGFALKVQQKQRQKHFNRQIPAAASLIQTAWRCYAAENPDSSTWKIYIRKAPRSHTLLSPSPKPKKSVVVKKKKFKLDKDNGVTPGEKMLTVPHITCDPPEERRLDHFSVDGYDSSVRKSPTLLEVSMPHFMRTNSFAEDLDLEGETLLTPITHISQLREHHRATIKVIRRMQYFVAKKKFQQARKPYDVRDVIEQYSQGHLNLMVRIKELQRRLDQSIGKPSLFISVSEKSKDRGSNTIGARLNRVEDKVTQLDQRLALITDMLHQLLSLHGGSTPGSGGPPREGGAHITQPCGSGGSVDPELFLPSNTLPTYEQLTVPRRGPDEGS
An asterisk follows results filed as active; i = inactive; / = no result given; + = active, no number.

SMILES	KCNK9 inh	KCNK3 block	hERG rescue	KCNQ1 inh	KCNQ1 pot	KCNQ1 inh valid	CHO Tl flux	KCNQ2 inh	KCNQ1 KCNE1 spec	others
COc1cc(/C=C/c2ccc3cccc(O)c3n2)cc(OC)c1OC	i	i	3	i	i	/	/	/	/
CC(C)CCN1C(=O)c2ccc(C(=O)Nc3cc(C(=O)O)cc(C(=O)O)c3)cc2C1=O	i	i	-4	i	i	/	/	/	/
COc1ccc(CCNC(=O)c2cc(-c3ccccc3)c(N3CCOCC3)s2)cc1OC	i	i	-23	i	i	/	/	/	/
Cc1cc(C)c(S(=O)(=O)c2ccccc2)c(OC(=O)c2c(Cl)cccc2Cl)n1	-7.2*	i	-7	i	i	/	/	/	/
O=S(=O)(NCCNc1ncc(C(F)(F)F)cc1Cl)C(F)(F)F	i	i	-14	6*	i	40*	0.47	i	i
COCc1ccc(C(=O)N2CCCC(C(=O)c3cccc(C(F)(F)F)c3)C2)o1 (stereo unspecified)	i	i	-11	i	i	/	/	/	/
CCS(=O)(=O)c1ncc(Cl)c(C(=O)Nc2ccccc2OC)n1	i	i	-10	11*	i	73*	0.38	63%*	66%*
C=CCN(c1nc(C)c(Br)c(OC)n1)S(=O)(=O)c1ccc(C)cc1	i	i	-10	7*	i	113*	0.44	118%*	83%*	KCNQ1 ephys val=i
CN(Cc1ccco1)S(=O)(=O)c1ccc(CN2C(=O)c3cccnc3C2=O)s1	i	i	-9	i	i	/	/	/	/
O=C(N/C=C/c1ccccc1)Nc1ccc(Cl)cc1	i	i	-5	7*	i	62*	0.48	64%*	i
O=c1c2ccccc2nc(/C=C/c2ccc([N+](=O)[O-])o2)n1CCCO	i	i	-10	i	i	/	/	/	/
O=C(NCCOc1ccccc1)c1cc(S(=O)(=O)N2CCOCC2)ccc1F	i	i	-8	i	i	/	/	/	/
CCN=C(NCC)SC1CC(=O)N(c2cccc(OC)c2)C1=O (stereo unspecified)	i	i	-23	11*	i	64*	0.44	71%*	62%*
CCOC(=O)c1c(NC(=O)c2ccccc2C)sc2c1CC(C)(C)OC2	i	i	-10	7*	i	86*	0.44	92%*	150%*
COc1ccc(S(=O)(=O)Nc2ccccc2C(=O)Nc2nc(-c3ccc(F)cc3)cs2)cc1OC	i	i	-20	9*	i	166*	0.32*	89%*	+
COc1ccccc1-c1ccc(SCc2cccc(C)c2)nn1	i	i	-25	11*	i	0	0.49	60%*	i
Cc1ccc(S(=O)(=O)N(Cc2ccccc2)Cc2ccco2)cc1	i	i	-15	7*	i	96*	0.46	93%*	40%*	KCNQ1 ephys val=i
COc1ccc(C2=C(CN(C)C)C(c3ccccc3)c3ccccc3O2)cc1 (stereo unspecified)	i	i	-4	i	i	/	/	/	/
Cc1nc2c(cc1NC(=O)C(C)(C)C)nc(C)n2Cc1ccccc1	i	i	-3	i	i	/	/	/	/
COc1ccc(/C=C2\SC(=O)N(CCNC(=O)C3=COCCO3)C2=O)cc1	i	i	-15	i	i	/	/	/	/
COC(=O)c1ccc2c(c1)C(C)(C)C(/C=C/c1ccc(O)cc1)=[N+]2C	i	i	-39	i	i	/	/	/	/
COc1cccc(N/C=C/C(=O)c2ccc(OC)c(OC)c2)c1	i	i	-2	i	i	/	/	/	/
Cc1ccc(NC(=O)Nn2cnnc2)cc1	i	i	-7	i	i	/	/	/	/
COCCN1CCN(c2cc(-c3ccccc3)nc3cc(-c4cccc(F)c4)nn23)CC1	i	i	-12	6*	i	118*	0.34*	133%*	156%*
COC(=O)c1ccc(C(=O)OC)c(NC(=O)CCS(=O)(=O)Cc2ccccc2)c1	i	i	0	i	i	/	/	/	/
SMILES	KCNK9 inh	KCNK3 block	hERG rescue	KCNQ1 inh	KCNQ1 pot	KCNQ1 inh valid	CHO Tl flux	KCNQ2 inh	KCNQ1 KCNE1 spec	others
COC(=O)c1c(C)oc2ccc(N(C(=O)c3ccncc3)S(=O)(=O)c3ccc(C)cc3C)cc12	i	i	-11	9*	i	135*	0.39	127%*	131%*	KCNQ1 ephys val=i
COc1ccc(Nc2nc(NCc3ccco3)nc(N)c2[N+](=O)[O-])cc1	-7.8*	i	-10	i	i	/	/	/	/
O=C(NCC1CCCO1)c1cc(-c2ccccc2F)no1 (stereo unspecified)	i	i	-7	i	i	/	/	/	/
Cc1ccc2c(CSc3nc4ccccc4c(=O)n3CCCO)cc(=O)oc2c1	/	-9.1*	/	/	/	/	/	/	/
COC(=O)CCN(C(=O)c1cc([N+](=O)[O-])cc([N+](=O)[O-])c1)c1ccccn1	i	i	-5	i	i	/	/	/	/
CCOc1ccccc1NC(=O)CCNC(=O)Cn1ccc2ccccc2c1=O	i	i	-4	i	i	/	/	/	/
Cc1ccc(NC(=O)CSCC(=O)Nc2ccccc2N2CCCCC2)cc1	i	i	-16	8*	i	114*	0.42	i	168%*	KCNQ1 ephys val=+
O=C(OCCN1C(=O)c2cccc3c(N4CCOCC4)ccc(c23)C1=O)c1ccc(Cl)cc1	i	i	-19	10*	i	+	0.087*	i	i
O=C(COC(=O)c1nc(Cl)ccc1Cl)Nc1ccc2[nH]c(=O)[nH]c2c1	i	i	-11	i	i	/	/	/	/
S=C(NCc1ccc(Cl)cc1)Nc1ccncc1	i	i	-21	11*	i	144*	0.44	98%*	136%*	KCNQ1 ephys val=+
CCOC(=O)C1=C(C)N(C[C@@H]2CC[C@@H](Cc3ccc(-c4ccccc4)cc3)O2)C(=O)NC1c1cccc([N+](=O)[O-])c1 (stereo partly specified)	/	i	/	/	/	/	/	/	/
CCOc1ccc(N(C(C)C(=O)NCc2ccco2)S(C)(=O)=O)cc1 (stereo unspecified)	i	i	1	i	i	/	/	/	/
CCc1cc2c(=O)n(Cc3ccco3)c(SCC(=O)N3CCCc4ccccc43)nc2s1	i	i	-7	6*	i	/	/	/	/
Nc1nc(SCc2ccc(Cl)cc2Cl)n[nH]1	i	i	-8	i	i	/	/	/	/
